Reference: ChEMBL document CHEMBL3525945, “Metabolic switching of BILR 355 in the presence of ritonavir. II. Uncovering novel contributions by gut bacteria and aldehyde oxidase” (Drug Metab Dispos, 2012)

Legend:
[1] = target: T1, Cytochrome P450 3A4 (Homo sapiens, UniProt P08684); experiment: Activity at recombinant CYP3A4 (unknown origin) expressed in baculovirus-infected insect cells assessed as enzyme-mediated drug depletion by measuring compound level at 1 uM after 4 mins by LC-MS/MS analysis in presence of NADPH; type: ADME
In short: (§1)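 rCYP3A4 (5 pmol/mL) incubated with BILR 402 at 1 or 10 μM in 0.1 M potassium phosphate/5 mM MgCl2, pH 7.4, with NADPH at 37 °C. Remaining BILR 402 and BILR 355 formed were read at 4 min by LC-MS/MS against a labelled internal standard.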

[2] = target: T1, Cytochrome P450 3A4; experiment: Activity at recombinant CYP3A4 (unknown origin) expressed in baculovirus-infected insect cells assessed as enzyme-mediated drug depletion by measuring compound level at 10 uM after 4 mins by LC-MS/MS analysis in presence of NADPH; type: ADME; in short: as §1
[3] = target: T2, Cytochrome P450 1A2 (Homo sapiens, UniProt P05177); experiment: Activity at recombinant CYP1A2 (unknown origin) expressed in baculovirus-infected insect cells assessed as enzyme-mediated drug depletion at 1 to 10 uM by LC-MS/MS analysis in presence of NADPH; type: ADME
T2 sequence (P05177 whole entry): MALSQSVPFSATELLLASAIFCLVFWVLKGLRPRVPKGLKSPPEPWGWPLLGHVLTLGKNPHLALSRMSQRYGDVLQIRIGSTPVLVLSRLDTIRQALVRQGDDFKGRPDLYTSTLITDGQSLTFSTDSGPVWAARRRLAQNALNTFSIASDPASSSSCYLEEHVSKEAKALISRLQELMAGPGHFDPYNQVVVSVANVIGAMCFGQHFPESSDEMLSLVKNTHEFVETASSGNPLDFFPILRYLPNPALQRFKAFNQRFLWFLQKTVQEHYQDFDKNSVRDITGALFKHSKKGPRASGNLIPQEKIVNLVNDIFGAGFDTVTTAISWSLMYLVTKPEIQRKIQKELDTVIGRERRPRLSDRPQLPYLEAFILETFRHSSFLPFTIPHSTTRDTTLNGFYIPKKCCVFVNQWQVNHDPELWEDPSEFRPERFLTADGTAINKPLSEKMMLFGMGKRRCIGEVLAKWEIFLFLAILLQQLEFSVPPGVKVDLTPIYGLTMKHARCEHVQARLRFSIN
In short: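 BILR 402 (1 or 10 μM) with baculovirus/insect-cell recombinant CYPs, levels scaled to average liver content (1A2 2, 2A6 1, 2B6 0.1, 2C9 1.5, 2C19 1.5, 2D6 0.3, 3A4 5 pmol/mL). Buffer 0.1 M potassium phosphate, 5 mM MgCl2, pH 7.4; 2.5 mM NADPH; 37 °C. Non-transfected insect microsomes served as controls. Aliquots taken 0.5–30 min and acetonitrile-quenched; depletion measured by LC-MS/MS with isotope-labelled internal standard.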

[4] = system: Liver cytosol; experiment: Drug metabolism in human liver cytosol assessed as BILR516-18O and BILR516-16O metabolite formation at 5 uM after 60 mins by 18O incorporation based LC-MS/MS analysis; type: ADME, tissue-based; conditions: 1 h
In short: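 BILR 402 (5 μM final) was incubated with human liver cytosol in 0.05 M potassium phosphate buffer made with 100% H2^16O or H2^16O/H2^18O 82:18 (v/v), at 37 °C without NADPH. […] The M+2 isotope contribution was subtracted before calculating peak-area ratios; n=2.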

[5] = target: T3, Aldehyde oxidase (Homo sapiens, UniProt Q06278); experiment: Activity at human recombinant AO expressed in Escherichia coli cells assessed as enzyme-mediated BILR516 metabolite formation at 5 uM by LC-MS/MS analysis; type: ADME
T3 sequence (Q06278 whole entry): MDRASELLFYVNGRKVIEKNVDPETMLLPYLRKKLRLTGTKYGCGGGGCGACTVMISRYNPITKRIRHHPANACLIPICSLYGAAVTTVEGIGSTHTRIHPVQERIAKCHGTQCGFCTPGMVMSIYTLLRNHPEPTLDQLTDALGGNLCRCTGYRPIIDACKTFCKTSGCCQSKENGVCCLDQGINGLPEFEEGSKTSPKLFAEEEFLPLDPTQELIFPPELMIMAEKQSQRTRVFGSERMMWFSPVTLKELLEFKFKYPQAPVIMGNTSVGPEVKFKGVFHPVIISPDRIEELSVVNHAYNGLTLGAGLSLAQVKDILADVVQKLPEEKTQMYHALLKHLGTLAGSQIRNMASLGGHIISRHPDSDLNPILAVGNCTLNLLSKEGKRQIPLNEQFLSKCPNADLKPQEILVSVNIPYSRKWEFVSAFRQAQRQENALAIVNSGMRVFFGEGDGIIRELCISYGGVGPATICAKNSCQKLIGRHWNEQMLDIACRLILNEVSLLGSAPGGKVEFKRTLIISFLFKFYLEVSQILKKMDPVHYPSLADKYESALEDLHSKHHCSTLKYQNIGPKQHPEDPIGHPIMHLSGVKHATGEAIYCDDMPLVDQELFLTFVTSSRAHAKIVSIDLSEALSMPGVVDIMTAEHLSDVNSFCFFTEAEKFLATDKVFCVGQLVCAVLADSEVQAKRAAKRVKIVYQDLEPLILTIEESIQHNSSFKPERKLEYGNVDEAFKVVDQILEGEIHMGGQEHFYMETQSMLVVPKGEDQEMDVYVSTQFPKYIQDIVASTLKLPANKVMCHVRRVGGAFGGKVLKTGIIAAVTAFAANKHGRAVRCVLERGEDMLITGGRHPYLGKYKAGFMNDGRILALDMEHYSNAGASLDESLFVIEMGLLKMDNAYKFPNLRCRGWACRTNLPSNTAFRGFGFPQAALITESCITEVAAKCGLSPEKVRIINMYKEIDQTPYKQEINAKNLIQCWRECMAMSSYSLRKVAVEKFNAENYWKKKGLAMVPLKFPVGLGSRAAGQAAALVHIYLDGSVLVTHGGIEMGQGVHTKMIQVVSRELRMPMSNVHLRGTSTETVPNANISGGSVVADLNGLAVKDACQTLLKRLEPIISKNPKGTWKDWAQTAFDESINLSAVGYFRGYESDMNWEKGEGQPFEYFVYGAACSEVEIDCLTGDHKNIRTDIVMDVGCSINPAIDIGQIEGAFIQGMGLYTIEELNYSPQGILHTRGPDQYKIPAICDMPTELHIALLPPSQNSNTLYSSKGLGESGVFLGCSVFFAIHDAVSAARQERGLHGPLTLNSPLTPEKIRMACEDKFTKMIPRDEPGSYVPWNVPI
In short: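 BILR 402 (5 μM final) incubated with cytosolic extract of E. coli expressing human AO, or control E. coli cytosol lacking AO, 0.1 mg/mL protein, 0.05 M potassium phosphate pH 7.4, 37 °C.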

T1 sequence (P08684 whole entry): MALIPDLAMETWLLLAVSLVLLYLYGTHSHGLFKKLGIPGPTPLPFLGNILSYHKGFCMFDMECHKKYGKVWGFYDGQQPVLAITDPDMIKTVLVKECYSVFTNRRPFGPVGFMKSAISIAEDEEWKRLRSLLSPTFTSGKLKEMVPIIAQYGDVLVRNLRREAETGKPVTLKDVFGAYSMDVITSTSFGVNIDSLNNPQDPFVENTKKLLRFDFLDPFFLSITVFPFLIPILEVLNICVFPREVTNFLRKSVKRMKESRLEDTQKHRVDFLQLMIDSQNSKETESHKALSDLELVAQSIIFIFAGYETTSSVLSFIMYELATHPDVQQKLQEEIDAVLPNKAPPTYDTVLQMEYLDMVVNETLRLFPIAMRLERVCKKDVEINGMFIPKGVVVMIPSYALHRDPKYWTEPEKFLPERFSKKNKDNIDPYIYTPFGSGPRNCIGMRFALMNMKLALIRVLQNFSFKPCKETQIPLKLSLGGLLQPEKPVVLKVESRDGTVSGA

Drug metabolism [1]: 0.25 µM
Drug metabolism [2]: 5 µM
Drug metabolism [3]: metabolite_not_detected
Drug metabolism [4]: metabolite_detected
Drug metabolism [5]: metabolite_detected
Compound: CCN1c2ncc(CCOc3ccnc4ccccc34)cc2C(=O)N(C)c2cccnc21
